Each block holds one compound with its values, some of them ahead of it.
Assays:
[1] = target: T1, Serine/threonine-protein kinase B-raf (Homo sapiens, UniProt P15056, V600E); assay: Inhibition of B-Raf V600E mutant in human SK-MEL-28 cells assessed as reduction of ERK phosphorylation after 1 hr; assay type: cell-based
Outline: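 SKMEL28 cells (EMEM + 10% FBS) plated at 20,000 cells/well; 10-point dilution 20 µM to 0.001 µM, final DMSO 0.2%, 1 h. Fixed in 3.7% formaldehyde, permeabilized with 0.1% Triton X-100. Anti-ERK and anti-phospho-ERK primaries overnight at 4 °C, IR-dye secondaries 1 h, in-cell western on LiCor Odyssey. % inhibition of ERK phosphorylation vs control; IC50 by 4-parameter fit; means of 2–5 experiments.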

[2] = target: T1, Serine/threonine-protein kinase B-raf; assay: Inhibition of B-Raf V600E mutant
SK-MEL-28 = assay: Antiproliferative activity against human SK-MEL-28 cells expressing B-Raf V600E mutant after 3 days by CellTiter-Glo assay; assay type: functional, cell-based
Outline: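 SKMEL28 melanoma cells grown in EMEM + 10% FBS, 1% pen-strep, 1% sodium pyruvate, 37 °C, humidified 5% CO2; plated 500 cells/well. 10-point dilution 20 µM down to 0.001 µM, final DMSO 0.2%, 3 days. Total ATP read by CellTiter-Glo as cell-number surrogate. % growth inhibition vs control wells; IC50 by 4-parameter fit; mean of two experiments.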

[3] = target: Tyrosine-protein kinase Lck (Homo sapiens, UniProt P06239); assay: Inhibition of Lck
[4] = target: Tyrosine-protein kinase BTK (Homo sapiens, UniProt Q06187); assay: Inhibition of Btk
[5] = target: Receptor tyrosine-protein kinase erbB-4 (Homo sapiens, UniProt Q15303); assay: Inhibition of ErbB4
TGF-beta receptor type-1 = target: T2, TGF-beta receptor type-1 (Homo sapiens, UniProt P36897); assay: Inhibition of ALK5
T2 sequence (P36897 whole entry): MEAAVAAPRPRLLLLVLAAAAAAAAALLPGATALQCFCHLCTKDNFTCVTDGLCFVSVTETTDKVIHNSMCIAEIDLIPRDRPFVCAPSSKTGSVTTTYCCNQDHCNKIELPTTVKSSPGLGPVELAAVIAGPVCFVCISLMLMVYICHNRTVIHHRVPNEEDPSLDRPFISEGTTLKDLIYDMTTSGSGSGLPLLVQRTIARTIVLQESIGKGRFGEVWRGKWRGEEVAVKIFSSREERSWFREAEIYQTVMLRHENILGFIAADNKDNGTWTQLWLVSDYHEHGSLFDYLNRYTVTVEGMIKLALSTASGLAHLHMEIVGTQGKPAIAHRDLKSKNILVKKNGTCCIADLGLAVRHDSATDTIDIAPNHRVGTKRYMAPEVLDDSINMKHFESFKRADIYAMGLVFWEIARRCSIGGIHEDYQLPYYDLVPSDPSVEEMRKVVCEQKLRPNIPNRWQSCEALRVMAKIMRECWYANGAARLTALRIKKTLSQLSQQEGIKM

[6] = target: Tyrosine-protein kinase Lyn (Homo sapiens, UniProt P07948); assay: Inhibition of Lyn
Activin receptor type-2B = Activin receptor type-2B (Homo sapiens, UniProt Q13705); assay: Inhibition of ACTR-2B
HFF = assay: Antiproliferative activity against HFF after 3 days by CellTiter-Glo assay; assay type: cell-based; conditions: Homo sapiens, 72 h

T1 sequence (P15056 2-766 V600E limits assumed): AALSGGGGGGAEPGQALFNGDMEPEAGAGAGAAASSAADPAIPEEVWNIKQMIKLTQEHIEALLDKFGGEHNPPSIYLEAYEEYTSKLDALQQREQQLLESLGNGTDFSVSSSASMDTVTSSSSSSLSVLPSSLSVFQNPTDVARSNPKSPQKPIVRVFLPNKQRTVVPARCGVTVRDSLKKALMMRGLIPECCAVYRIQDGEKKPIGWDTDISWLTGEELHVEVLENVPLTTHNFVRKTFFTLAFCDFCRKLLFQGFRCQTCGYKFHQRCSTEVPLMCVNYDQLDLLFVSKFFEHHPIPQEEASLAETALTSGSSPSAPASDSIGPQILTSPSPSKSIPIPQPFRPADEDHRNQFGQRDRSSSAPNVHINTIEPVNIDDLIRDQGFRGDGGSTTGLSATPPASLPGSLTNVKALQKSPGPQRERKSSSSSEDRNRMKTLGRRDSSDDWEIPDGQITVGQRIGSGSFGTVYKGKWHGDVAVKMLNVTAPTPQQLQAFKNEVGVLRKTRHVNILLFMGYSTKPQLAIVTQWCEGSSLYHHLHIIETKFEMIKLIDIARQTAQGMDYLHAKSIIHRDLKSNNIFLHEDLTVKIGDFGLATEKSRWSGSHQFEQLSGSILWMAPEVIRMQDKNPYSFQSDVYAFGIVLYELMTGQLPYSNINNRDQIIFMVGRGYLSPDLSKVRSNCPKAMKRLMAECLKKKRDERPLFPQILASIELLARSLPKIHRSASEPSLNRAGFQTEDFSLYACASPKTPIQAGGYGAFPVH
Tyrosine-protein kinase Lyn, sequence (P07948 whole entry): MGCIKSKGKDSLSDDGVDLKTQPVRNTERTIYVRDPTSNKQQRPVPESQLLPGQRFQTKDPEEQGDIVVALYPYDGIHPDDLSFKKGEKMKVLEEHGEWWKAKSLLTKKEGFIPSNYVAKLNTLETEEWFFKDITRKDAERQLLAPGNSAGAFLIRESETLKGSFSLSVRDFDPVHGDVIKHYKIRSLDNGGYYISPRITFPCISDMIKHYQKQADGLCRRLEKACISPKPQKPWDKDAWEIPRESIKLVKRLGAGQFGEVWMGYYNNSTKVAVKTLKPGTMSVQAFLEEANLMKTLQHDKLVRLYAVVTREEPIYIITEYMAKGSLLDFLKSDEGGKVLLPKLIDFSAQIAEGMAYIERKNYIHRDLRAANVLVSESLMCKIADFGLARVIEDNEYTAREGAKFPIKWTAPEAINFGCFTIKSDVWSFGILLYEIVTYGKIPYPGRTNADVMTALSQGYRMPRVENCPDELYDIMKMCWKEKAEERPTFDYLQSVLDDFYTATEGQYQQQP
Tyrosine-protein kinase Lck, sequence (P06239 whole entry): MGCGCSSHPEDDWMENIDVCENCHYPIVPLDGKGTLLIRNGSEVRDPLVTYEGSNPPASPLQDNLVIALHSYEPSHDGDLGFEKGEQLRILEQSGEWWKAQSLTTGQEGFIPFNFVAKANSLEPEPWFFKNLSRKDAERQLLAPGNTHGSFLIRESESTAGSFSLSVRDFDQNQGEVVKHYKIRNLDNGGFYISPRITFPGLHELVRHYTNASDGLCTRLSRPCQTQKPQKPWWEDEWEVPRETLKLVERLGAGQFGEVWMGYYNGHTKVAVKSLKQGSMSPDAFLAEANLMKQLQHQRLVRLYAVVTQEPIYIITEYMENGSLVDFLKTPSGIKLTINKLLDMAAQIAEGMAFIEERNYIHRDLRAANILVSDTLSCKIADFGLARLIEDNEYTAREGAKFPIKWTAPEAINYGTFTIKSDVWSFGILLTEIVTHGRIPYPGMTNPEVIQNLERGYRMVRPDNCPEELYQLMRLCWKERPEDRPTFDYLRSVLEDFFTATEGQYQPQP
Receptor tyrosine-protein kinase erbB-4, sequence (Q15303 whole entry): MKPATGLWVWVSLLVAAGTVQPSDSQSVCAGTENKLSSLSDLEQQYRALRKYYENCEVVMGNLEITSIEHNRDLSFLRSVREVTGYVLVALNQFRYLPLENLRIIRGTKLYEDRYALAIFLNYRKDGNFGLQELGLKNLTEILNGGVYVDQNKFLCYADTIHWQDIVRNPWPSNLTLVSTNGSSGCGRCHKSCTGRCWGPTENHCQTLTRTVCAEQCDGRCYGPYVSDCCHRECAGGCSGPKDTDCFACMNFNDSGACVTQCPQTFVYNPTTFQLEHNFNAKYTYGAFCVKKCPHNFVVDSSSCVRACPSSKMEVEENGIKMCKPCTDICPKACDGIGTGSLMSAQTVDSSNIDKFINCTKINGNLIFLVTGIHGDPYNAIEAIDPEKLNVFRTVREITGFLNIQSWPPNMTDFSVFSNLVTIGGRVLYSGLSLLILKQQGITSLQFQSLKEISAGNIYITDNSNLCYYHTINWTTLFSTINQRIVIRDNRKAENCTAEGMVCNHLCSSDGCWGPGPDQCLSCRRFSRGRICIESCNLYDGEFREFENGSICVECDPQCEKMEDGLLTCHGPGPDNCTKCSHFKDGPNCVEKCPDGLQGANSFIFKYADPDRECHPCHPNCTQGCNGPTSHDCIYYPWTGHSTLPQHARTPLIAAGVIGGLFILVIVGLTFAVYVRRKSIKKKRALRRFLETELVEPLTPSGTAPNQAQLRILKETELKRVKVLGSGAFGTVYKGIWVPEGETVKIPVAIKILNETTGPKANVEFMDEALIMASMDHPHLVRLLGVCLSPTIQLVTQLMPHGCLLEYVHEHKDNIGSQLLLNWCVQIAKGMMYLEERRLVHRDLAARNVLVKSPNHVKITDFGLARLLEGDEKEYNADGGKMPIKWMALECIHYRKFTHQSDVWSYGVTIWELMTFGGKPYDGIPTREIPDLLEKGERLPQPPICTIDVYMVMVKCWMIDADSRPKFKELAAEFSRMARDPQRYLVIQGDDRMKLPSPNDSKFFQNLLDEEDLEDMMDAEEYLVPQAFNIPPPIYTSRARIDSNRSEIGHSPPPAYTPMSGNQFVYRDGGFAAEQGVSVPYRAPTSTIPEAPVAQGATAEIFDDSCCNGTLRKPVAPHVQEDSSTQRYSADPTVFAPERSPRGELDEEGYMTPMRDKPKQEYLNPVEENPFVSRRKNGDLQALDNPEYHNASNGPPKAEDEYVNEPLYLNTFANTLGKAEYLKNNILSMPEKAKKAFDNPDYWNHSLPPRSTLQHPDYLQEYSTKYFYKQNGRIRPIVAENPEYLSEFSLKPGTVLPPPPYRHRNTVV
Tyrosine-protein kinase BTK, sequence (Q06187 whole entry): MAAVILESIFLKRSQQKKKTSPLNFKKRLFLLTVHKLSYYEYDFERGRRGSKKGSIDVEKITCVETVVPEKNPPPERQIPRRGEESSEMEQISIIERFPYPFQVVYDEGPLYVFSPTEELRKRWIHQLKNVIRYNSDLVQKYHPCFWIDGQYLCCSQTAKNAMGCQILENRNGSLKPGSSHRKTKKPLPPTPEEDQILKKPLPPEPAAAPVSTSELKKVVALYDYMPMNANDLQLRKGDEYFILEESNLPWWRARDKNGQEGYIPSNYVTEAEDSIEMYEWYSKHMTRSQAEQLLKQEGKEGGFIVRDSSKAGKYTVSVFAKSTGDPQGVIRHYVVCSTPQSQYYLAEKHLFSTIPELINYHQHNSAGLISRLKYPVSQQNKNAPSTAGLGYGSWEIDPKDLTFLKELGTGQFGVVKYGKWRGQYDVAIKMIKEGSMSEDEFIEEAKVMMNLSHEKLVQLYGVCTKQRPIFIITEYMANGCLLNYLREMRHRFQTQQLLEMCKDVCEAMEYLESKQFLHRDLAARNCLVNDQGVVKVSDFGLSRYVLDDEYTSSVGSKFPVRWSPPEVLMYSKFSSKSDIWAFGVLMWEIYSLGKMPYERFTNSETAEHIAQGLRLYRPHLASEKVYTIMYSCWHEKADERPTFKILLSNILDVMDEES
Activin receptor type-2B, sequence (Q13705 whole entry): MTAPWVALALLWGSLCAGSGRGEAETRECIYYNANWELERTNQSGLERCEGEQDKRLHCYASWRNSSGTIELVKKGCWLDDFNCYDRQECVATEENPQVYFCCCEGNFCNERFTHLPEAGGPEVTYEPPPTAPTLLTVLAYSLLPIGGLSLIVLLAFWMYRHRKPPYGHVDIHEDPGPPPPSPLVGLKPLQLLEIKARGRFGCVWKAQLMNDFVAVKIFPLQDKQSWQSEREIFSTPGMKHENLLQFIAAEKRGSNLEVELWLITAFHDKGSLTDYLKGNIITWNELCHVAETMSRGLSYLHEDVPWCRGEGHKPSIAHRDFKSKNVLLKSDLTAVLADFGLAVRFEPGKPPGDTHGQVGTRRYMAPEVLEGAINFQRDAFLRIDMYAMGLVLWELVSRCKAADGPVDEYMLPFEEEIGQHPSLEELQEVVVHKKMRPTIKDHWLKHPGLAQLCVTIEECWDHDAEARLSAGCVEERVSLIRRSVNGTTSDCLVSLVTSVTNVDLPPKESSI

Compound: CN1CCc2ccc(Nc3nccc(-c4c(-c5cccc(C(=O)Nc6c(F)cccc6F)c5)nc5ccccn45)n3)cc2C1
EC50 [1]: > 2200 nM | IC50 [2]: 12 nM

Compound: CN1CCc2ccc(Nc3nccc(-c4c(-c5cccc(NC(=O)Nc6c(F)cccc6F)c5)nc5ccccn45)n3)cc2C1
EC50 [1]: > 20000 nM | IC50 [2]: 5 nM | EC50 (SK-MEL-28; Homo sapiens, SK-MEL-28, 72 h): 6340 nM

Compound: CN1CCc2ccc(Nc3nccc(-c4c(-c5cccc(NC(=O)c6c(F)cccc6F)c5)nc5ccccn45)n3)cc2C1
EC50 [1]: > 10000 nM | IC50 [2]: 9 nM | EC50 (SK-MEL-28; Homo sapiens, SK-MEL-28, 72 h): 5320 nM

Compound: CN1CCc2ccc(Nc3nccc(-c4c(-c5cccc(NS(=O)(=O)c6ccccc6)c5)nc5ccccn45)n3)cc2C1
EC50 [1]: 99 nM | IC50 [2]: 132 nM | EC50 (SK-MEL-28; Homo sapiens, SK-MEL-28, 72 h): 1110 nM

Compound: CC(C)c1nc(-c2cccc(NC(=O)c3c(F)cccc3F)c2)c(-c2ccnc(Nc3ccc4c(c3)CN(C)CC4)n2)s1
EC50 [1]: 580 nM | IC50 [2]: 4 nM | EC50 (SK-MEL-28; Homo sapiens, SK-MEL-28, 72 h): 2750 nM

Compound: CC(C)c1nc(-c2cccc(NS(=O)(=O)c3c(F)cccc3F)c2F)c(-c2ccnc(Nc3ccc(N4CCOCC4)nc3)n2)s1
EC50 [1]: 11 nM | IC50 [2]: 0.5 nM | EC50 (SK-MEL-28; Homo sapiens, SK-MEL-28, 72 h): 8 nM

Compound: CC(C)c1nc(-c2cc(F)cc(NS(=O)(=O)c3c(F)cccc3F)c2)c(-c2ccnc(Nc3ccc(N4CCOCC4)nc3)n2)s1
EC50 [1]: 24 nM | IC50 [2]: 0.9 nM | EC50 (SK-MEL-28; Homo sapiens, SK-MEL-28, 72 h): 14 nM

Compound: CC(C)c1nc(-c2ccc(F)c(NS(=O)(=O)c3c(F)cccc3F)c2)c(-c2ccnc(Nc3ccc(N4CCOCC4)nc3)n2)s1 [listing 1 of 2 here]
EC50 [1]: 23 nM | IC50 [3]: 10 nM | IC50 [4]: 10 nM | IC50 [5]: 10 nM | IC50 [2]: 3.8 nM | IC50 (TGF-beta receptor type-1): 10 nM | EC50 (SK-MEL-28; sk-mel-28): 47 nM | IC50 [6]: 10 nM | IC50 (Activin receptor type-2B): 10 nM

Compound: CC(C)c1nc(-c2ccc(F)c(NS(=O)(=O)c3c(F)cccc3F)c2)c(-c2ccnc(Nc3ccc(N4CCOCC4)nc3)n2)s1 [listing 2 of 2 here]
EC50 (HFF): 15600 nM | EC50 (SK-MEL-28; Homo sapiens, SK-MEL-28, 72 h): 52 nM

Second part, the compound after the results:

EC50 [1]: 52 nM | IC50 [2]: 12 nM | EC50 (SK-MEL-28; Homo sapiens, SK-MEL-28, 72 h): 287 nM
Compound: CC(C)c1nc(-c2cccc(NS(=O)(=O)c3ccccc3)c2)c(-c2ccnc(Nc3ccc4c(c3)CN(C)CC4)n2)s1

EC50 [1]: 7 nM | IC50 [2]: 3.6 nM | EC50 (SK-MEL-28; Homo sapiens, SK-MEL-28, 72 h): 24 nM
Compound: CC(=O)N1CCN(c2ccc(Nc3nccc(-c4sc(C(C)C)nc4-c4cccc(NS(=O)(=O)c5ccccc5)c4)n3)cn2)CC1

EC50 [1]: 4730 nM | IC50 [2]: 1970 nM | EC50 (SK-MEL-28; Homo sapiens, SK-MEL-28, 72 h): 8620 nM
Compound: CCc1nc(-c2cccc(N(C)S(=O)(=O)c3ccccc3)c2)c(-c2ccnc(Nc3ccc(N4CCN(C(C)=O)CC4)nc3)n2)s1

EC50 [1]: > 20000 nM | IC50 [2]: 1360 nM | EC50 (SK-MEL-28; Homo sapiens, SK-MEL-28, 72 h): 11100 nM
Compound: CCc1nc(-c2cccc(CS(=O)(=O)c3ccccc3)c2)c(-c2ccnc(Nc3ccc(N4CCN(C(C)=O)CC4)nc3)n2)s1

EC50 [1]: 4 nM | IC50 [2]: 0.6 nM | EC50 (SK-MEL-28; Homo sapiens, SK-MEL-28, 72 h): 4 nM
Compound: CC(=O)N1CCN(c2ccc(Nc3nccc(-c4sc(C(C)C)nc4-c4cccc(NS(=O)(=O)c5ccccc5F)c4)n3)cn2)CC1

EC50 [1]: 10 nM | IC50 [2]: 0.8 nM | EC50 (SK-MEL-28; Homo sapiens, SK-MEL-28, 72 h): 8 nM
Compound: CC(=O)N1CCN(c2ccc(Nc3nccc(-c4sc(C(C)C)nc4-c4cccc(NS(=O)(=O)c5cccc(F)c5)c4)n3)cn2)CC1

EC50 [1]: 9 nM | IC50 [2]: 9.5 nM | EC50 (SK-MEL-28; Homo sapiens, SK-MEL-28, 72 h): 69 nM
Compound: CC(=O)N1CCN(c2ccc(Nc3nccc(-c4sc(C(C)C)nc4-c4cccc(NS(=O)(=O)c5ccc(F)cc5)c4)n3)cn2)CC1

EC50 [1]: 21 nM | IC50 [2]: 34 nM | EC50 (SK-MEL-28; Homo sapiens, SK-MEL-28, 72 h): 85 nM
Compound: CC(=O)N1CCN(c2ccc(Nc3nccc(-c4sc(C(C)C)nc4-c4cccc(NS(=O)(=O)c5cccc(Cl)c5)c4)n3)cn2)CC1

EC50 [1]: 8 nM | IC50 [2]: 0.6 nM | EC50 (SK-MEL-28; Homo sapiens, SK-MEL-28, 72 h): 8 nM
Compound: CC(=O)N1CCN(c2ccc(Nc3nccc(-c4sc(C(C)C)nc4-c4cccc(NS(=O)(=O)c5cc(F)ccc5F)c4)n3)cn2)CC1

EC50 [1]: 10 nM | IC50 [2]: 1.3 nM | EC50 (SK-MEL-28; Homo sapiens, SK-MEL-28, 72 h): 12 nM
Compound: CC(=O)N1CCN(c2ccc(Nc3nccc(-c4sc(C(C)C)nc4-c4cccc(NS(=O)(=O)c5c(F)cccc5F)c4)n3)cn2)CC1

EC50 [1]: 7 nM | IC50 [2]: 1.2 nM | EC50 (SK-MEL-28; Homo sapiens, SK-MEL-28, 72 h): 6 nM
Compound: CC(C)c1nc(-c2cccc(NS(=O)(=O)c3c(F)cccc3F)c2)c(-c2ccnc(Nc3ccc(N4CCOCC4)nc3)n2)s1

Source: ChEMBL document CHEMBL1806396, “Development of potent B-RafV600E inhibitors containing an arylsulfonamide headgroup” (Bioorg Med Chem Lett, 2011)
